ChEMBL document CHEMBL3352764, “Rational design of novel CYP2A6 inhibitors” (Bioorg Med Chem, 2014)

Tests used:
Cytochrome P450 2A6 [1] = molecular target: T1, Cytochrome P450 2A6 (Homo sapiens, UniProt P11509); assay: Inhibition of human CYP2A6 in baculovirus-infected insect cell system using […] as substrate preincubated for 10 mins by fluorescence assay
T1 sequence (P11509 whole entry): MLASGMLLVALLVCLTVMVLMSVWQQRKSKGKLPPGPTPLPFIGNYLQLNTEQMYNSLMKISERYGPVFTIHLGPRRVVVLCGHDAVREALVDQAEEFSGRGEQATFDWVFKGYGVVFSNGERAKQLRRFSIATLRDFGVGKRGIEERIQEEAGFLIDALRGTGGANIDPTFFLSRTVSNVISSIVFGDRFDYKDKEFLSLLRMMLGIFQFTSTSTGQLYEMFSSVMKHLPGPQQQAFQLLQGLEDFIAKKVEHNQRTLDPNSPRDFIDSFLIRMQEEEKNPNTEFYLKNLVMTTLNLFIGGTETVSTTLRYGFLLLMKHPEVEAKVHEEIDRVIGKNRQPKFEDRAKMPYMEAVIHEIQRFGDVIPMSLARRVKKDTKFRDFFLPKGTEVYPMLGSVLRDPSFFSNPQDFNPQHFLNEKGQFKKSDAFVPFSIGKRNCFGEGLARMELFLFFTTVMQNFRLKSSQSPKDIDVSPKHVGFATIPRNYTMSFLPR
Procedure, shortened: (§1)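 Coumarin 7-hydroxylation by baculovirus/insect-cell human CYP2A6. Reaction started with NADPH (final 0.33 mM) and preincubated 10 min at 37 °C. Stopped with 10% TCA, then 1.6 M glycine-NaOH added; 7-hydroxycoumarin fluorescence read at ex 355/em 450 nm. Blanks subtracted; activity as % of control; IC50 by nonlinear fitting.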

Cytochrome P450 2A6 [2] = molecular target: T1, Cytochrome P450 2A6; assay: Inhibition of human CYP2A6 in baculovirus-infected insect cell system using […] as substrate incubated for 30 mins prior to substrate addition measured after 10 mins by fluorescence assay; details: for inhibition (INH): human, 10 min
CYP2A6 = molecular target: T2, CYP2A6 (Homo sapiens, UniProt P11509); assay: (§2) Irreversible inhibition of human CYP2A6 in baculovirus-infected insect cell system using […] as substrate incubated for 10 mins by fluorescence assay; details: human, probe coumarin (printed: coumarin 7)
T2 sequence (P11509 whole entry): T1 sequence (P11509 whole entry)
Procedure, shortened: (§3)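 Inactivation: five inhibitor concentrations plus vehicle preincubated various times (including 0 min) with 5–20 pmol CYP2A6 and NADPH. Then diluted 10–40 fold into 50 mM Tris–HCl pH 7.4, 5 mM MgCl2, 10 µM coumarin, 0.3 mM NADPH, 10 min at 37 °C. Kobs from ln activity vs time; Kinact and Ki from double-reciprocal regression.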

Cytochrome P450 2A6 [3] = molecular target: T1, Cytochrome P450 2A6; assay: as §2; procedure, shortened: as §3
Cytochrome P450 2A6 [4] = molecular target: T1, Cytochrome P450 2A6; assay: Competitive inhibition of human CYP2A6 in baculovirus-infected insect cell system assessed as nicotine metabolism after 15 mins
Procedure, shortened: (§4)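 Nicotine oxidation by expressed CYP2A6 (with P450 reductase and cytochrome b5): 10 pmol CYP and 10 pmol b5/ml, 1 mM NADPH, 50 µl cytosol, 50 mM Tris–HCl pH 7.4, 37 °C, 15 min. Stopped with 4% v/v Na2CO3; 5-methylcotinine internal standard; nicotine and metabolites quantified by HPLC. Drug concentrations expressed as free base.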

Cytochrome P450 2A6 [5] = molecular target: T1, Cytochrome P450 2A6; assay: Reversible inhibition of human CYP2A6 in baculovirus-infected insect cell system using […] as substrate preincubated for 10 mins by fluorescence assay; procedure, shortened: as §1
Cytochrome P450 2A6 [6] = molecular target: T1, Cytochrome P450 2A6; assay: Inhibition of human CYP2A6 in baculovirus-infected insect cell system using […] as substrate in presence of mouse liver cytosolic fraction by fluorescence assay
Cytochrome P450 2A6 [7] = molecular target: T1, Cytochrome P450 2A6; assay: Mixed-type inhibition of human CYP2A6 in baculovirus-infected insect cell system assessed as nicotine metabolism after 15 mins; procedure, shortened: as §4
Cytochrome P450 2A6 [8] = molecular target: T1, Cytochrome P450 2A6; assay: Irreversible inhibition of human CYP2A6 in baculovirus-infected insect cell system assessed as nicotine metabolism after 15 mins; procedure, shortened: as §4

IC50 (Cytochrome P450 2A6 [1])	inhibition (INH) (Cytochrome P450 2A6 [2])	SMILES	other results
8100 nM	–	Cc1ccc(C#N)cc1	–
–	Active	NCc1cc2ccccc2s1	Ki (Cytochrome P450 2A6 [1]): 10 nM
11000 nM	–	O=Cc1cc2ccccc2[nH]1	IC50 (Cytochrome P450 2A6 [2]): 1800 nM; kinact at 10 min (CYP2A6): 0.00133 s⁻¹; Ki (Cytochrome P450 2A6 [3]; read-out: Ki): 2400 nM
17000 nM	–	O=Cc1cc2ccccc2o1	–
7400 nM	Active	Brc1ccc2[nH]ccc2c1	–
300 nM	Active	O=Cc1cc2cnccc2s1	Ki (Cytochrome P450 2A6 [1]): 70 nM; Ki (Cytochrome P450 2A6 [4]): 1100 nM; inhibition (INH) (Cytochrome P450 2A6 [5]): Active; inhibition (INH) (Cytochrome P450 2A6 [6]): Not Active
400 nM	Active	O=Cc1cc2ccncc2s1	Ki (Cytochrome P450 2A6 [1]): 60 nM; Ki (Cytochrome P450 2A6 [4]): 4200 nM; inhibition (INH) (Cytochrome P450 2A6 [6]): Not Active
400 nM	Active	NCc1csc2ccc(Cl)cc12	Ki (Cytochrome P450 2A6 [1]): 90 nM; Ki (Cytochrome P450 2A6 [7]): 6000 nM
500 nM	Active	CNCc1cc2ccccc2s1	–
700 nM	Active	NCc1csc2ccc(Br)cc12	Ki (Cytochrome P450 2A6 [1]): 200 nM; Ki (Cytochrome P450 2A6 [7]): 800 nM; inhibition (INH) (Cytochrome P450 2A6 [5]): Active
900 nM	Active	O=Cc1ccc2sccc2c1	–
1000 nM	Active	NCc1cc2cnccc2s1	–
1400 nM	Active	CN(C)Cc1cc2cnccc2s1	Ki (Cytochrome P450 2A6 [1]): 600 nM; Ki (Cytochrome P450 2A6 [4]): 500 nM; inhibition (INH) (Cytochrome P450 2A6 [5]): Active
1500 nM	Active	CNCc1cc2cnccc2s1	–
2200 nM	Active	CNCc1cc2cccnc2s1	Ki (Cytochrome P450 2A6 [1]): 800 nM
3200 nM	–	O=Cc1cc2ccccc2s1	IC50 (Cytochrome P450 2A6 [2]): 800 nM; Ki (Cytochrome P450 2A6 [3]; read-out: Ki(app)): 130 nM
3400 nM	Active	Cc1ccc2sc(C=O)cc2c1	–
5000 nM	–	O=Cc1csc2ccc(Br)cc12	IC50 (Cytochrome P450 2A6 [2]): 500 nM; Ki (Cytochrome P450 2A6 [3]; read-out: Ki(app)): 1500 nM
5200 nM	Active	NCc1cc2ccncc2s1	–
6600 nM	Active	NC(=S)c1csc2ccncc12	–
8000 nM	–	O=Cc1cc2cccnc2s1	IC50 (Cytochrome P450 2A6 [2]): 400 nM; kinact at 10 min (CYP2A6): 0.00133 s⁻¹; Ki (Cytochrome P450 2A6 [3]; read-out: Ki): 2400 nM
11000 nM	Active	O=Cc1cccc2ccsc12	–
18000 nM	Active	OCc1cc2ccccc2s1	–

IC50 (Cytochrome P450 2A6 [1])	inhibition (INH) (Cytochrome P450 2A6 [2])	SMILES	other results
37000 nM	Active	OCc1csc2ccccc12	–
41000 nM	Active	N#Cc1csc2ccc(Cl)cc12	–
51000 nM	Active	N#CCc1csc2ccc(Cl)cc12	–
88000 nM	Active	Cc1csc2ccc(Cl)cc12	–
270000 nM	–	O=C(Cl)c1csc2ccccc12	–
400 nM	–	O=Cc1ccc2occc2c1	Ki (Cytochrome P450 2A6 [1]): 70 nM; IC50 (Cytochrome P450 2A6 [2]): 50 nM; kinact at 10 min (CYP2A6): 0.00133 s⁻¹; Ki (Cytochrome P450 2A6 [3]; read-out: Ki): 2400 nM; Ki (Cytochrome P450 2A6 [4]): 5500 nM; inhibition (INH) (Cytochrome P450 2A6 [6]): Not Active
1600 nM	–	N#Cc1ccc2occc2c1	Ki (Cytochrome P450 2A6 [1]): 100 nM; IC50 (Cytochrome P450 2A6 [2]): 600 nM; kinact at 10 min (CYP2A6): 0.00133 s⁻¹; Ki (Cytochrome P450 2A6 [3]; read-out: Ki): 2400 nM; Ki (Cytochrome P450 2A6 [8]): 200 nM
52000 nM	–	N#Cc1cc2ccccc2o1	–
72000 nM	–	O=Cc1cc2cc(Br)ccc2o1	–
< 100000 nM	–	OCc1cc2cc(Br)ccc2o1	–
< 100000 nM	–	NCc1cc2cc(Br)ccc2o1	–
< 100000 nM	–	O=CCc1coc2ccccc12	–
140000 nM	–	Brc1cc2ccccc2o1	–
400 nM	Active	O=Cc1ccc2[nH]ccc2c1	Ki (Cytochrome P450 2A6 [1]): 70 nM; Ki (Cytochrome P450 2A6 [4]): 1800 nM; inhibition (INH) (Cytochrome P450 2A6 [6]): Not Active
680 nM	Active	Cn1ccc2cc(C=O)ccc21	–
1500 nM	Active	O=Cc1ccc2cc[nH]c2c1	–
8400 nM	Active	Cn1ccc2ccc(C=O)cc21	–
12000 nM	Active	O=Cc1c[nH]c2cccc(Br)c12	Ki (Cytochrome P450 2A6 [1]): 8600 nM
34000 nM	Active	Cc1cc2cc(N)ccc2[nH]1	–
57000 nM	Active	O=Cc1c[nH]c2cc(Br)ccc12	Ki (Cytochrome P450 2A6 [1]): 3300 nM
7400 nM	–	CCc1ccc(C#N)cc1	–
79000 nM	Active	O=Cc1c[nH]c2ccccc12 [3-FORMYLINDOLE]	Ki (Cytochrome P450 2A6 [1]): 11000 nM
